These entries were drawn from the full list.
Apaf-1 act: human Apaf-1 activation. O14727. Apaf-1 apoptosome caspase-3 activation, DEVD-Rh110 fluorescence; hits give low values. activity change, negative = activation, % at 20 µM. actives 0.31% (n = 330,000). AID 489031;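 active = activity change at or below -40% at 20 µM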
Target sequence (O14727 whole entry, looked up): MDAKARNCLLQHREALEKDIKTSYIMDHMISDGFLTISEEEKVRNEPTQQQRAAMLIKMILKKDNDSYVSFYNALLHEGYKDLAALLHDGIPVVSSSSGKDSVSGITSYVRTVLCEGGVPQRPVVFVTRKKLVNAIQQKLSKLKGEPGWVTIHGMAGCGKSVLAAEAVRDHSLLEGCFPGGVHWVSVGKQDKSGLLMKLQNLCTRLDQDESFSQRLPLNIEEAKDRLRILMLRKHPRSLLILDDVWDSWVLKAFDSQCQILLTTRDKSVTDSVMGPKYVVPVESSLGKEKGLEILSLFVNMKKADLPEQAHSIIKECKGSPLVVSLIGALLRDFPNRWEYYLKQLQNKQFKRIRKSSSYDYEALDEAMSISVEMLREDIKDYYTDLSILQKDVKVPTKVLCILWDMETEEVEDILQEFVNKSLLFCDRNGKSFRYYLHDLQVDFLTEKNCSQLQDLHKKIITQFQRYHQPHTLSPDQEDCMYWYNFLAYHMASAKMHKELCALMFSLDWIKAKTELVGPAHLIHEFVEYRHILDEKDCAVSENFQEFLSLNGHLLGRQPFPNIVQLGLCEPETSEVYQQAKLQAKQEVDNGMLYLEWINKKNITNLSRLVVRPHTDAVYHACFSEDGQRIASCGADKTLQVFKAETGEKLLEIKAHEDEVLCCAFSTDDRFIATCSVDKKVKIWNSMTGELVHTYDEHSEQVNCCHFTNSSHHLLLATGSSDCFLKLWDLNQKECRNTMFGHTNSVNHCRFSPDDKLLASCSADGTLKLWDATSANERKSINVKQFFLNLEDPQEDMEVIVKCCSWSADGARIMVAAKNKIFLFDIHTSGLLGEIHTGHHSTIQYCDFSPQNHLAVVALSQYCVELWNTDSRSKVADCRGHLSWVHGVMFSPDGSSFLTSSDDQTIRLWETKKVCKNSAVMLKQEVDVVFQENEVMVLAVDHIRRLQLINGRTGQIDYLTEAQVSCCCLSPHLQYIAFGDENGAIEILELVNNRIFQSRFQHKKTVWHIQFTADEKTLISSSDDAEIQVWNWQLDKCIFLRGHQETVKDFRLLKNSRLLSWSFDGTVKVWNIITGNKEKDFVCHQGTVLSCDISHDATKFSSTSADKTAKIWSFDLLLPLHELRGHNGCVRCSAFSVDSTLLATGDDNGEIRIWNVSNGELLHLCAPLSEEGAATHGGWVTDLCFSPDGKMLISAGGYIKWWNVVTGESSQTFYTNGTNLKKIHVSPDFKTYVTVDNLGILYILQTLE
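Material: reconstituted apoptosome of Apaf-1, cytochrome c, caspase-9, procaspase-3; times: 30 min preincubation, 50 min reaction, room temperature; measured by: fluorescence, 540 nm emission, 480 nm excitation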
Rh110 interf act: interferes with Rh110 fluorescence, flagging false Apaf-1 activators. fluorescence interference (activity change), % at 20 µM, hits read low. 980 tested, under 10 active. Rh110 fluorescence interference, quenched caspase reaction, Ex480/Em540. shares compounds with Apaf-1 act;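 active = mean activity change at or below -40% when tested at 20 µM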
Apaf-1 act conf2: confirmation of human Apaf-1 activators; shares compounds with Apaf-1 act; reconstituted apoptosome caspase-3 activity, DEVD-Rh110 fluorescence; hits give low values; activity change, negative = activation, % at 20 µM; actives 5% (n = 980); AID 504617;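 active = mean activity change at or below -40%, meaning activation of 40% or more, at 20 µM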
Apaf1 act interf: Apaf-1 activator counter-screen fluorescence artifact. EC50, µM. 55 tested, under 10 active. shares compounds with Apaf-1 act. fluorescence interference counterscreen, Apaf-1 activator assay; call rule not given here
Each line names hits and unclear results; the compound was inactive in the other large screens (follow-up assays come after a bar, where shown).

C=CCNC(=O)C1(S(=O)(=O)c2ccccc2)CC=CC1	Apaf-1 act -384 | Rh110 interf act inactive | Apaf-1 act conf2 inactive
O=C(N/N=C/c1ccc(OC(=O)c2ccccc2)cc1)c1ccc(CN2CCOCC2)cc1	Apaf-1 act -67.9 | Rh110 interf act inactive | Apaf-1 act conf2 inactive
CN1C(=O)CC(Nc2cccc3cccc(N)c23)C1=O (configuration not stated)	none
Cn1c(CCN2CCCCC2)nc2cc(NC(=O)COc3ccccc3)ccc21	none
CN(C)C=Nc1c(Br)cc(Br)c2nonc12	none
CCOC(=O)C1Nc2ccccc2C2C(O)C(O)CC12 (configuration not stated)	none
Cc1ccc(N2CC(C(=O)N3CCC(C(=O)Nc4nnc(C(C)(C)C)s4)CC3)CC2=O)cc1 (configuration not stated)	Apaf-1 act -384.1 | Rh110 interf act inactive | Apaf-1 act conf2 inactive
Nc1c(C(=O)NCC2CCCO2)c2nc3ccccc3nc2n1-c1ccccc1 (configuration not stated)	none
CCC[C@@H](CN1CCC[C@H]1CN1C(N)=NC[C@@H]1Cc1ccccc1)N1C[C@@H]([C@H](C)CC)N(CCc2ccc(Cl)c(Cl)c2)C1=N	none
COc1ccc2c(c1)c1ccc3c(c1n2C)C(=O)C=CC3=O	none
Nc1c(Br)cc(Br)cc1CNC1CCC(O)CC1 (configuration not stated)	none
CCN(CC(=O)Nc1ccccc1C(F)(F)F)C(=O)c1ccccc1SCC(=O)N1CCCC1	none
OCCN1CCN(CC/C=C2/c3ccccc3Sc3ccc(C(F)(F)F)cc32)CC1	none
CCC[C@@H](CN1CCC[C@H]1CN1C(N)=NC[C@H]1CC(C)C)N1C[C@@H]([C@H](C)CC)N(CCc2ccc(Cl)c(Cl)c2)C1=N	none
COc1ccc(CN(C)C(=O)Cc2ccc(OC)c(S(=O)(=O)N3CCOCC3)c2)cc1OC	none
CCN1CCN(Cc2ccc(NC(=O)c3ccc(C)c(NC(=O)C(=O)c4c[nH]c5ccccc45)c3)cc2C(F)(F)F)CC1	none
O=C(NCc1cccs1)c1cccnc1C(=O)O	Apaf-1 act -79 | Rh110 interf act inactive | Apaf-1 act conf2 inactive
NC1=NC[C@@H](Cc2ccc(O)cc2)N1CCCCC1CCCCC1	none
CCCNc1c(F)c(F)c2c(C)c3ccccc3nc2c1F	none
Cc1ccc(C(=O)N/N=C/c2ccc(-c3ccc(Br)cc3[N+](=O)[O-])o2)o1	none
O=C1C(SCCO)=C(SCCO)C(=O)c2ccccc21	none
O/N=C(\c1ccccn1)C1CC1c1ccccc1 (configuration not stated)	Apaf-1 act -63 | Rh110 interf act inactive | Apaf-1 act conf2 inactive
CN(CC(=O)Nc1ccc(Cl)c(Cl)c1)C(=O)C12CC3CC(CC(C3)C1)C2	Apaf-1 act -86 | Rh110 interf act inactive | Apaf-1 act conf2 inactive
COc1ccc(N/C=C2\CCc3ccccc3C2=O)cc1	none
NC(=O)C1CCN(C2=C(NS(=O)(=O)c3ccc(Br)cc3)C(=O)c3ccccc3C2=O)CC1	none
CCCOc1cc2c(C#N)c(N3CCCC3)nc(N)c2c(N)n1	none
Cc1ccc(C=Nc2ccccc2C(=O)Nc2ccccc2)cc1	Apaf-1 act -464.1 | Rh110 interf act inactive | Apaf-1 act conf2 inactive
Oc1c(Br)cc(Br)cc1C=Nc1ccc2[nH]ncc2c1	none
Cc1ccc(NC2=C(N3CCOCC3)C(=O)c3ccccc3C2=O)cc1	none
O=C(Cc1ccc(Br)cc1)Nc1ccccc1N1CCCC1	Apaf-1 act -66
COc1ccc(CN2C(=O)c3cccnc3C2=O)cc1S(=O)(=O)N1CCOc2ccccc21	Apaf-1 act -52 | Rh110 interf act inactive | Apaf-1 act conf2 inactive
CCOc1cc2c(C#N)c(N3CCCCC3)nc(N)c2c(N)n1	none
O=C(c1cccc(S(=O)(=O)NCc2ccccc2)c1)N1CCN(c2cccc(C(F)(F)F)c2)CC1	none
C#CCOCCOCCOCCNc1nc(N2CCN(C(=O)CCCCCCCCCCNC(=O)[C@H](CO)n3cc(CCCCCN)nn3)CC2)nc(N2CCN(C(=O)CCCCCCCCCCNC(=O)[C@H](CCCN=C(N)N)n3cc(C[C@@H](C)CC)nn3)CC2)n1	none

High-throughput results as filed in PubChem BioAssay.
